Hits are enriched below; roughly 1.3% of the tested compounds scored in any of these assays.
TMEM16A act – activates or potentiates the mouse TMEM16A chloride channel. B-score at 10 µM. HEK293 TMEM16A/YFP-H148Q/I152L, iodide quench fluorescence; active compounds read low. hit rate 0.3% among 340,000. Q8BHY3. AID 623877;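 active = fluorescence-ratio B-score plate-corrected deviation score at least 3 library SD below zero, with starting fluorescence score within 5 deviations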;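 note: channel opened by trigger with iodide after compound preincubation; score built on the fluorescence ratio of max minus min over baseline; more negative score means more quench and so TMEM16A activation or potentiation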
ANO1 block – inhibitors of mouse TMEM16A calcium-activated chloride channel; Q8BHY3; HEK293 TMEM16A/YFP iodide influx fluorescence, ionomycin; normalized B-score (activity score, 25-100; higher = stronger inhibition) at 10 µM; hit rate 1.2% among 310,000; AID 588511;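 active = ratio plate-corrected score three or more library SD toward inhibition, starting fluorescence score within five deviations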;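 note: score derived from kinetic fluorescence span divided by baseline fluorescence per well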
MT1-MMP act inh – inhibitors of human MT1-MMP activation | P50281 | HT1080 RFP-PRO-GFP cells, GFP/RFP ratio fluorescence, overnight; percent of plate control window, DMSO zero | GFP/RFP ratio change, % at 20 µM | hit rate 0.061% among 360,000;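 active = GFP/RFP ratio change of at least 30% with cell ATP level not reduced by more than half and red fluorescence within 50% of control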
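Assay system: HT1080 RFP-PRO-GFP cells. Benchmarks: DMSO vehicle wells and RFP-L50D-GFP reporter cell wells. Times: overnight cell settling, then overnight compound exposure, 37 °C, 5% CO2. Compound: 20 µM single dose, 1% DMSO. Read-out basis: GFP/RFP fluorescence ratio.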
DAGLB inh – blocks human DAGLB lipase activity; HEK293T DAGLB membrane lysate, EnzChek fluorogenic substrate; inhibition, % at 5.17 µM; hit rate 0.059% among 340,000; AID 504411; in the data active = inhibition above about 34%;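 note: 0% = enzyme with vehicle and 100% = wells lacking enzyme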
Target sequence (Q8NCG7 whole entry, looked up): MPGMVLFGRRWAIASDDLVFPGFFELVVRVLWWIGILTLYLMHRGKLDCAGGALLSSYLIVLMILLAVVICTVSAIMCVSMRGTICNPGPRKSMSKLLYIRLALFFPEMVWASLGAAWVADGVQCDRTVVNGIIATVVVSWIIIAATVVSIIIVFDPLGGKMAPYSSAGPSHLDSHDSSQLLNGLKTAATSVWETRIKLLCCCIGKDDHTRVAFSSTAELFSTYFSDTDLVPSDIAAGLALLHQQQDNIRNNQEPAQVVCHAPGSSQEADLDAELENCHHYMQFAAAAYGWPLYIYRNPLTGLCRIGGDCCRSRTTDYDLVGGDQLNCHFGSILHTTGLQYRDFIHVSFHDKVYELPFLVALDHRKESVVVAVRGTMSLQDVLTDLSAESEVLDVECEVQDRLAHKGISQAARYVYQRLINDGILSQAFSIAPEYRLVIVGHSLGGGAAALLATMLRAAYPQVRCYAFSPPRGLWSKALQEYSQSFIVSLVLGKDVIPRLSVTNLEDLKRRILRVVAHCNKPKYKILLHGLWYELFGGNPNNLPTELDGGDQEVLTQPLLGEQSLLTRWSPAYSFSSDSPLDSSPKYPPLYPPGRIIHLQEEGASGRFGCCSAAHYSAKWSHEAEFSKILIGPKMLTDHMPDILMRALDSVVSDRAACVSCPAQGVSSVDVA
* = called active by the depositor.

For COc1ccc(NS(=O)(=O)c2ccc(-n3nnc4ccccc43)c([N+](=O)[O-])c2)cc1 the results were TMEM16A act inactive, ANO1 block 25*, MT1-MMP act inh -5.1 and DAGLB inh -0.9.
Screening CCCNc1ncnc2nc[nH]c12 returned TMEM16A act inactive, ANO1 block inactive, MT1-MMP act inh 2.1 and DAGLB inh 0.9.
For N#C/C(=N\Nc1ccc(Cl)cc1)C(=O)c1ccsc1 the results were TMEM16A act inactive, ANO1 block inactive, MT1-MMP act inh -1.3 and DAGLB inh 11.2.
Screening O=C(c1ccco1)N1CCN(C(=O)c2cnn3c2NC(c2cccs2)CC3C(F)(F)F)CC1 (stereo not given) returned TMEM16A act inactive, ANO1 block inactive, MT1-MMP act inh 0.2 and DAGLB inh 0.7.
`CCC(=O)NNC(=S)NC(=O)c1ccc(C)cc1` gave TMEM16A act inactive, ANO1 block inactive, MT1-MMP act inh 7.3 and DAGLB inh -2.6.
Screening CC(=O)c1c(COC(=O)c2cccnc2)nc2ccccc2[n+]1[O-] returned TMEM16A act -8.84*, ANO1 block inactive, MT1-MMP act inh -2.7 and DAGLB inh 0.4.
`Cc1nnc(SCC(=O)Nc2sc3c(c2C#N)CCCCC3)n1N` gave TMEM16A act inactive, ANO1 block inactive, MT1-MMP act inh 2.5 and DAGLB inh 2.6.
For Cc1nn(-c2cc(C(F)(F)F)ccc2Cl)c2nc(C(Cl)(Cl)Cl)[nH]c(=O)c12 the results were TMEM16A act inactive, ANO1 block 100*, MT1-MMP act inh 0.8 and DAGLB inh 5.7.
For CC1(C(=O)NS(=O)(=O)c2cccc(F)c2)CCN1C(=O)CCc1ccccc1 (stereo not given) the results were MT1-MMP act inh 3.2.
Cc1nc2ccc(NC(=O)c3cc([N+](=O)[O-])cc([N+](=O)[O-])c3Cl)cc2s1 was read as TMEM16A act -5.71*, ANO1 block inactive, MT1-MMP act inh 5.2 and DAGLB inh 4.8.
CC(C)CCNC(=S)Nc1ccc([N+](=O)[O-])cc1 was read as TMEM16A act inactive, ANO1 block 100*, MT1-MMP act inh -10.6 and DAGLB inh -0.8.
CCc1ccc(/C=C/C(=O)c2cc(Br)ccc(=O)c2O)cc1 was read as TMEM16A act inactive, ANO1 block inactive, MT1-MMP act inh -4.6 and DAGLB inh 16.9.
COc1ccccc1-c1nnc(SCC(=O)Nc2ccc(Cl)cc2Cl)o1 was read as TMEM16A act inactive, ANO1 block inactive, MT1-MMP act inh -2.5 and DAGLB inh -0.7.
For CN(CC(=O)Nc1ccncc1)S(=O)(=O)c1ccc(Br)cc1 the results were TMEM16A act inactive, ANO1 block inactive, MT1-MMP act inh -0.3 and DAGLB inh 0.3.
For Nc1cc(=O)[nH]c(SCC(=O)NC2CCCCCCC2)n1 the results were TMEM16A act inactive, MT1-MMP act inh -1.7 and DAGLB inh 2.8.
Screening COc1ccc(CCNc2nc(-c3ccncc3)cs2)cc1OC returned TMEM16A act inactive, ANO1 block inactive, MT1-MMP act inh 2.5 and DAGLB inh 0.5.
`COC(=O)c1ccc(/C(O)=C(\C#N)c2nc3ccccc3s2)cc1` gave TMEM16A act inactive, ANO1 block 25*, MT1-MMP act inh -5.7 and DAGLB inh -4.2.
For O=c1[nH]c(CSc2nc3ccccc3[nH]2)nc2c1cnn2-c1ccccc1 the results were TMEM16A act inactive, ANO1 block 100*, MT1-MMP act inh -6.5 and DAGLB inh 0.6.
For N#Cc1cccc(C2CC(OCCF)=CC(=O)O2)c1 (stereo not given) the results were MT1-MMP act inh -0.8.
O=C(NNC(=S)Nc1ccccc1)NNC(=S)Nc1ccccc1 was read as TMEM16A act inactive, ANO1 block inactive, MT1-MMP act inh 2.1 and DAGLB inh -0.9.
For Cc1cc(-n2c(C)cc(C(=O)CSc3nc4ccccc4c(=O)n3Cc3ccco3)c2C)no1 the results were TMEM16A act -9.12*, ANO1 block inactive, MT1-MMP act inh -1.1 and DAGLB inh -3.0.
For CS(=O)(=O)Nc1ccc2c(c1)[C@H]1C[C@H](CC(=O)NCc3cccc(F)c3)O[C@@H](CO)[C@H]1O2 the results were MT1-MMP act inh 0.8 and DAGLB inh -0.3.
O=C(NC(NNc1ccc([N+](=O)[O-])cc1)(C(F)(F)F)C(F)(F)F)c1ccc(F)cc1 was read as TMEM16A act inactive, ANO1 block 100*, MT1-MMP act inh -5.4 and DAGLB inh 2.1.
`O=C(O)CSC1CC(=O)N(c2ccc(Cl)cc2)C1=O` (stereo not given) gave TMEM16A act inactive, ANO1 block inactive, MT1-MMP act inh 0.7 and DAGLB inh -5.3.
COc1cccc(CNC(=O)C2CCN(S(=O)(=O)c3ccc(Br)s3)CC2)c1 was read as TMEM16A act inactive, ANO1 block inactive, MT1-MMP act inh -2.8 and DAGLB inh 0.2.
`Cc1csc2nc(CSc3nc4ccccc4o3)c(Br)n12` gave TMEM16A act inactive, ANO1 block 25*, MT1-MMP act inh -3.2 and DAGLB inh -5.8.
`C=CCNc1ncnc2c1ncn2[C@H]1CN(Cc2cc(OC)c(OC)c(OC)c2)C[C@@H](CO)O1` gave MT1-MMP act inh 0.4.
`COc1ccc(NC(=O)/C(Cl)=C(/Cl)S(=O)Cc2ccccc2Cl)cn1` (stereo not given) gave TMEM16A act -4.6*.
Screening Cc1ccc(S(=O)(=O)N2CCC[C@H]2C(=O)OCC(=O)c2ccc3c(c2)NC(=O)CO3)cc1 returned TMEM16A act inactive, ANO1 block 25*, MT1-MMP act inh 0.3 and DAGLB inh 0.5.
CN(CC(=O)Nc1ccccc1N1CCOCC1)S(=O)(=O)c1ccc(F)cc1 was read as TMEM16A act inactive, ANO1 block 25*, MT1-MMP act inh 6.6 and DAGLB inh 1.1.
For COc1ccc(N=Cc2[nH]c3ccccc3c2O)cc1 the results were TMEM16A act -7.59*, ANO1 block inactive, MT1-MMP act inh -1.1 and DAGLB inh -3.4.
`N#Cc1c(F)cccc1NCc1cccnc1` gave TMEM16A act inactive, ANO1 block inactive, MT1-MMP act inh 0.9 and DAGLB inh 0.0.
`O=C(N/N=C/c1sc(N2CCOCC2)nc1-c1ccccc1)c1ccccc1Cl` gave TMEM16A act inactive, ANO1 block inactive, MT1-MMP act inh -1.1 and DAGLB inh -0.1.
`CC(=O)Nc1cccc(C(=O)Nc2cc(C(F)(F)F)ccc2-n2cncn2)c1` gave MT1-MMP act inh -0.9 and DAGLB inh -1.5.
COc1ccc(S(=O)(=O)N(C)C[C@H]2Oc3c(NC(=O)c4ccncc4)cccc3C(=O)N([C@H](C)CO)C[C@@H]2C)cc1 was read as TMEM16A act inactive, MT1-MMP act inh -0.9 and DAGLB inh -0.2.
For CCOc1ccc(Br)cc1/C(C)=N\NC1=NCCN1 the results were TMEM16A act inactive, ANO1 block 100*, MT1-MMP act inh 0.1 and DAGLB inh 0.9.
For O=C1C[C@H]2[C@H](CO)[C@@H](OC(=O)c3ccc(-c4ccccc4)cc3)C[C@H]2O1 the results were TMEM16A act inactive, ANO1 block 25* and MT1-MMP act inh 9.8.

Bioassay records from PubChem.
